Screens (PubChem)
Scp-1 inhibitor = inhibitors of human Scp-1 phosphatase; AID 493091; inhibition, % at 20 µM; actives 0.88% (n = 340,000); Q9GZU7; Recombinant Scp1, phosphopeptide, malachite green phosphate absorbance;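 active = inhibition above about 50% at 20 µM, limit read from the data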;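 note: plate controls were DMSO wells with enzyme for no effect and wells lacking enzyme for full effect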
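Incubation: 45 min enzyme reaction at room temperature / System: truncated SCP-1 phosphatase (76-261aa) / Reagent: Phospho 17-mer peptide substrate / Buffer or medium: Acidic Tris acetate buffer with magnesium and detergent / Signal: absorbance at 630 nm / Doses: one concentration, 20 µM, with 1.0% DMSO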
Casp6 inh = blocks human caspase-6 cleavage activity | inhibition, % at 12.5 µM | purified caspase-6, Z-VEID-R110 cleavage fluorescence | actives 0.53% (n = 350,000) | P55212;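 active = mean inhibition across replicates at least about 35%, with every replicate also reaching that limit, limit read from the data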;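 note: 0% = median of neutral control wells and 100% = no fluorescence left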
DNMT1 block = DNMT1 (human) enzyme inhibition | P26358 | inhibition (reported as % activation of signal), % at 10 µM | AID 588458 | actives 0.83% (n = 360,000) | DNMT1 molecular beacon, Hinp1I cleavage, fluorescence; in the data active = inhibition above about 50%
LMPTP inh = blocks human LMPTP phosphatase. P24666. recombinant LMPTP-A, OMFP fluorogenic substrate, fluorescence intensity. inhibition, % at 20 µM. actives 0.22% (n = 360,000). AID 651560;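 active = compounds that cut the enzyme signal by at least half of the control window in the single-dose screen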;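 note: plate controls were DMSO wells with enzyme plus substrate for no effect and substrate without enzyme for full effect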
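Test system: LMPTP-A phosphatase enzyme. Amount: LMPTP-A at 0.625 nM final in the reaction. Reagent: OMFP substrate, 400 µM final. Times: 50 min at room temperature. Signal: endpoint fluorescence intensity from OMFP dephosphorylation. Read-out basis: % inhibition. Benchmarks: no-enzyme and uninhibited controls.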
SUMO1-SIM PPI = modulators of human SUMO1-mediated protein-protein interactions | actives 0.33% (n = 360,000) | AID 602429 | inhibition, % at 20 µM | SUMO1 binding to a labelled peptide, TR-FRET, 1 h | P63165; in the data active = inhibition above about 37%
STEP block = blocks human striatal-enriched tyrosine phosphatase. P54829. recombinant STEP, OMFP fluorogenic substrate, fluorescence. inhibition, % at 20 µM. actives 0.25% (n = 360,000). AID 588621;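 active = inhibition at 20 µM, scaled per plate between control wells, above about 37%, limit read from the data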;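 note: 0% = DMSO with enzyme and substrate and 100% = substrate only without enzyme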
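medium = Bis-Tris buffer pH 6.0, 2.5 mM DTT, 0.005% Tween 20 | test system = STEP (striatal-enriched tyrosine phosphatase) enzyme, cell-free | measure = normalized % inhibition | compound dosing = 20 µM, 1% DMSO | also added = 25 µM OMFP | schedule = reaction 20 min, ambient temperature | measured by = fluorescence read at 480 nm ex / 540 nm em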
DNMT1 interf DR = counter-screen for DNMT1 inhibitors: spectral interference, dose response. 200 tested, under 10 active. molecular beacon fluorescence. shares compounds with DNMT1 block. IC50, µM
DNMT1 inh conf = confirmation of human DNMT1 inhibitors | shares compounds with DNMT1 block | DNMT1 molecular beacon HinP1I cleavage, fluorescence | inhibition, % at 10 µM | actives 8% (n = 2,300);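 active = average inhibition of at least 30% in the single-concentration confirmation test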
Beacon interf = counter-screen for DNMT1 inhibitors: spectral interference; AID 602387; shares compounds with DNMT1 block; DNMT1 molecular beacon spectral interference counterscreen, fluorescence 485/520; activation (fluorescence interference), % at 10 µM; actives 1% (n = 2,300);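 active = activation of at least 30% at 10 µM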;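 note: DNMT1 catalytic domain with a HinP1I cleavage step and a FAM/dabcyl DNA beacon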
STEP conf = confirmation of human STEP phosphatase inhibitors; shares compounds with STEP block; AID 623866; actives 32% (n = 520); recombinant STEP, OMFP fluorogenic substrate, fluorescence; inhibition, % at 20 µM;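 note: 0% = enzyme with substrate plus DMSO and 100% = substrate without enzyme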
CASP1 counter = caspase-1 (human) inhibition counter-screen; shares compounds with Casp6 inh; 100 tested, under 10 active; activity change, negative = inhibition, % at 35 µM; purified caspase-1, Z-YVAD-R110 cleavage fluorescence; AID 743289;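 active = compounds lowering fluorescence whose fitted half-maximal concentration is no more than twice their top tested dose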
* hit, by the source's call; / = no result given. Rows were chosen to be rich in hits. Some 1.7% of all compounds tested hit in one or more screens of this group. Unless noted, the rule behind the calls is not given here.

SMILES	Scp-1 inhibitor	Casp6 inh	DNMT1 block	LMPTP inh	SUMO1-SIM PPI	STEP block	DNMT1 inh conf	Beacon interf	CASP1 counter	others
Nc1ccc(Nc2ccccc2)c(S(=O)(=O)O)c1	82.7*	85.7*	97.3*	70.3*	58.2*	97.3*	7.5	-1.9	-8.4
CCN1CCN(CCCN(Cc2ccco2)C(=S)Nc2ccc(C)c(Cl)c2)CC1	-6.5	-10.4	-1.9	-1.6	1.6	2.7	/	/	/
CC(=O)c1c(Cl)nc2cccc3c2c1-c1ccccc1C3=O	-7.0	3.2	13.0	0.9	-27.3	4.1	/	/	/
Cc1ccsc1/C=N/N=C1\C(=O)Nc2ccccc21	-3.9	/	-8.4	-3.5	-21.7	-3.7	/	/	/
CCN(CC)CCN1C(=O)C(=O)/C(=C(/O)c2c(C)[nH]c(C(=O)OC)c2C)C1c1cccc(OC)c1 (stereo not given)	-13.1	/	-4.0	0.0	-1.9	-2.3	/	/	/
COC(=O)c1sc(NC(=O)/C=C/c2ccccc2Cl)nc1C	46.5	/	61.9*	36.2	30.0	56.6*	2.6	0.2	/	STEP conf=0.6
C=CCN=c1scc(-c2ccco2)n1/N=C/c1ccc(O)c(O)c1O	9.0	23.1	-15.1	20.6	-5.5	3.4	/	/	/
CCCCN(C(=O)c1cccc(-n2cccc2)c1)c1c(N)n(Cc2ccccc2)c(=O)[nH]c1=O	/	56.7*	92.5*	10.3	33.3	6.8	7.0	0.0	-0.7
Cc1cc([N+](=O)[O-])ccc1NC(=O)/C=C/c1cccs1	-11.7	/	-8.2	-0.8	-16.5	-6.4	/	/	/
COc1ccc(-n2c(SCc3cccnc3)nc3c(c2=O)SCC3)cc1OC	2.5	-4.9	5.8	0.4	-3.3	-0.4	/	/	/
CCOC(=O)CC(NS(=O)(=O)c1ccc2[nH]cc(C(=O)O)c(=O)c2c1)c1ccc(OCC)c(OC)c1 (stereo not given)	48.0	54.1*	72.7*	1.5	8.6	73.6*	4.8	-2.6	/	STEP conf=25.4*
O=C(O)C1Nc2c(Cl)cc(Cl)c(Cl)c2C2C=CCC12 (stereo not given)	63.4*	39.6*	83.2*	69.6*	62.6*	11.7	85.3*	-0.1	20.9	DNMT1 interf DR=>99
O=C(c1cccc(-n2cccc2)c1)N1CCN(S(=O)(=O)c2ccccc2)CC1	/	50.9*	96.8*	37.9	75.8*	13.3	12.4	0.3	3.2
Oc1ccc(/C=N/N=C/c2ccc(O)cc2)cc1	-4.5	6.2	-5.3	-0.1	-11.9	-1.7	/	/	/
Cc1cc(C(=O)N/N=C/c2ccc(-c3ccc(C)c(Cl)c3)o2)n[nH]1	11.2	-2.6	38.4	4.6	-2.6	0.2	/	/	/
CN(CC(=O)Nc1ccccc1Cl)C(=O)COC(=O)c1ccc([N+](=O)[O-])s1	5.0	99.4*	65.1*	-0.7	16.1	2.0	-1.9	-6.3	-3.8
COc1ccccc1NC(NC(=O)c1ccco1)C(=O)c1ccccc1 (stereo not given)	-5.5	-2.4	-9.6	0.6	-4.2	-0.7	/	/	/
NS(=O)(=O)c1ccc(NC(=O)COC(=O)c2ccc([N+](=O)[O-])s2)cc1	-4.1	91.8*	70.0*	-0.4	10.4	-2.1	70.5*	-1.9	4.5	DNMT1 interf DR=>99
Nc1cc(S(=O)(=O)O)cc([N+](=O)[O-])c1O	33.6	59.4*	66.4*	0.6	-2.8	17.9	72.3*	-5.2	-2.9	DNMT1 interf DR=>99
COc1ccc(C(=O)OCC(=O)Nc2ncc([N+](=O)[O-])s2)cc1OC	51.1*	56.9*	99.4*	23.1	28.1	17.2	86.4*	-4.1	-1.6	DNMT1 interf DR=>99
